# Screening results from PubChem BioAssay.
# KLF5 inh: KLF5 expression inhibitors, primary screen, DLD-1 cells, luminescence; DLD-1 KLF5 promoter-luciferase reporter; inhibition, % at 5 µM; 290,000 compounds, 0.23% hits;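 active = inhibition above a per-plate limit of that plate's mean compound inhibition plus 3 SD, cut at about 60% in these data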;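 note: 0% = DMSO wells and 100% = LY294002 at 200 µM; higher means less KLF5 promoter-driven luciferase light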
# Ba/F3 V617F tox: reduced viability of JAK2V617F-dependent Ba/F3 cells, primary screen, JAK2V617F inhibitor project, cell-based, Ba/F3 EpoR-JAK2V617F, luminescence | ATP luminescence | inhibition, % at 5.6 µM | 220,000 compounds, 1.1% hits;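 active = inhibition above the campaign mean plus 3 SD over all tested compounds, cut at about 24% in these data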;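 note: cytokine-independent growth of Ba/F3 cells driven by EpoR plus mutant JAK2; 0% = DMSO-treated cells and 100% = JAK inhibitor I control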
# BaF3 tox: parental Ba/F3 cell viability inhibition, counter-screen for JAK2V617F inhibitor project, murine pro-B, CellTiter-Glo luminescence | CellTiter-Glo ATP luminescence | inhibition, % at 5.6 µM | 220,000 compounds, 1.1% hits;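 active = inhibition above a per-campaign cutoff, the mean inhibition of all tested compounds plus 3 SD, cut at about 27% in these data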;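 note: 0% = DMSO wells and 100% = JAK Inhibitor I control wells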
# IEC-6 cytotox: cytotoxicity in IEC-6 intestinal epithelial cells, primary screen, cytotoxicity control for KLF5 inhibitor project, cell-based, luminescence | IEC-6 cytotoxicity, luminescence viability | inhibition, % at 5 µM | 290,000 compounds, 0.78% hits; in the data active = inhibition above about 22%;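 note: 0% = plate median of test compound wells and 100% = cytotoxic reference compound wells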
# bCat nuc transl: modulators of beta-catenin nuclear translocation, primary screen, imaging, HeLa cells, immunofluorescence, high-content; nuclear translocation activity, % at 5 µM; 190,000 compounds, 0.3% hits;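 active = nuclear translocation activity above 50% at 5 µM, with a well cell count of 50 or more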;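 note: per-cell ratio of nuclear to cytoplasmic median beta-catenin stain intensity; plate controls were DMSO negative control for no effect and GSK-3 inhibitor IX positive control for full effect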
#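 assay system = human HeLa cells, endogenous beta-catenin | times = compound treatment 24 h, 37°C, 5% CO2 | detection = Anti-beta-catenin immunofluorescence on PFA-fixed, Triton-permeabilized cells, DAPI nuclei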
# MT stabilize HCS: microtubule stabilizers in HeLa cells, primary screen, imaging, high-content imaging | 200,000 compounds, 0.83% hits | AID 2205, 2009 | % tubulin-high responders, % at 10 µM | HeLa tubulin immunostaining HCS, 24 h; share of cells brighter than vehicle mean+2SD;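 active = plate Z-score above 3 for both tubulin-high and condensed-nucleus cell shares, with cell loss under 80%, at 10 µM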;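 note: anti alpha tubulin signal scored within the nucleus-defined area of each cell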
# The depositor's hits bear a star; x = no result shown. An excerpt weighted towards active compounds, which were near 2.1% of everything screened.
SMILES,KLF5 inh,Ba/F3 V617F tox,BaF3 tox,IEC-6 cytotox,bCat nuc transl,MT stabilize HCS
O=C(CN1C(=O)/C(=C/c2c(F)cccc2Cl)Oc2ccccc21)NCc1ccco1,-13,0,2,6,3,19*
COc1ccc(/C(C)=N/OC/C(O)=C(\C#N)c2nc3ccccc3[nH]2)c(OC)c1,-26,1,5,-7,-3,2
Brc1cnc2nc[nH]c2c1,3,1,0,-1,0,x
Cc1ccc(NC2=CC(=O)C(=O)c3ccccc32)cc1,-57,4,10,2,x,4
Cc1ccc(S(=O)(=O)N[C@H](C(=O)N2CCC(C(=O)N[C@H](C(=O)O)c3ccccc3)CC2)C(C)C)cc1,-2,x,x,-10,x,x
O=C(NCc1cccnc1)/C(=C\c1ccc(-c2ccc(Cl)c(Cl)c2)o1)S(=O)(=O)c1ccccc1,-16,-2,2,-6,15,35*
CCOC(=O)N1CCC(NC(=O)CNS(=O)(=O)c2ccc(Br)s2)CC1,-5,-2,2,0,3,20*
COc1ccc(-n2nnnc2-c2cnc(N3CCCC3)nc2C(F)(F)F)cc1,-7,-2,7,5,0,2
CCc1cc(-c2[nH]ncc2-c2ccc3c(c2)OCO3)c(O)cc1O,-37,-2,2,-5,0,4
COc1cccc(NC(=S)N(CCc2c(C)[nH]c3ccc(C)cc23)Cc2cccs2)c1,-23,-2,6,3,-5,2
Cc1onc(-c2ccccc2Cl)c1C(=O)Nc1sc2c(c1C#N)CCC2,-12,4,10,2,0,7
CC1CCCCC1NC(=O)NC(=O)CCl (centres undefined),14,19,-4,-9,x,4
Cn1c(=O)cc(NCCc2ccccc2)[nH]c1=O,-15,-2,1,-6,x,26*
COc1ccc(OC)c(C2=NOC(C(=O)NCc3cccs3)C2)c1 (centres undefined),-35,2,9,4,-1,23*
Cc1ccc(NC(=O)CN2C(=O)CNC2=O)cc1,-10,2,-14,-2,0,x
CCCOc1ccc(Br)cc1CSC(=N)N,-16,38*,41*,21,3,5
O=c1cc(O)nc(SCc2ccccc2)n1-c1ccc(F)cc1,-25,4,31*,-6,-2,3
COc1ccc(NC(=O)CNS(=O)(=O)c2cccc3nonc23)c(OC)c1,-43,-1,9,-7,x,6
O=C(CSc1nnnn1C1CCCCC1)Nc1ccc(F)cc1,-29,-3,56*,-6,-2,2
COc1ccccc1/C=C/C(=O)OCC(=O)Nc1cc(C(F)(F)F)ccc1N1CCOCC1,-4,-2,1,-2,0,19*
CCOC(=O)N1CCN(C(=O)C(=O)c2cn(CC(=O)N3CCCCCC3)c3ccccc23)CC1,-4,x,x,-3,x,x
CCN(CC)c1ccc(/C=N/NC(=O)c2cc(C)nc3ccccc23)cc1,32,5,8,21,-1,x
Nn1c(SCC(=O)NCCCc2ccccc2)nnc1-c1cccnc1,1,1,1,8,-1,x
Cn1c(=O)c(=O)n(C)c2cc(S(=O)(=O)N3CCc4ccccc43)ccc21,25,-2,31*,2,-4,4
COc1cc(Cn2c(-c3nonc3N)nc3ccccc32)ccc1C,1,1,3,10,x,15
Cc1ccc(C)c(N2CCN(C(=O)c3ccc(CS(=O)(=O)c4ccccc4C)o3)CC2)c1,5,1,8,4,x,19
O=C(O)c1c(-c2ccc(Cl)cc2)cn2ccccc12,-5,-3,53*,1,-1,2
O=S(=O)(NCc1ccncc1)c1ccc(S(=O)(=O)NCC2CCCO2)cc1 (centres undefined),18,25*,28*,1,1,1
